Hits are enriched below; roughly 3.5% of the tested compounds scored in any of these assays.
thrombin 1536: thrombin (human) inhibition; alpha-thrombin, Boc-VPR-AMC fluorogenic substrate cleavage; 220,000 compounds, 0.26% hits; P00734; inhibition, % at 5 µM;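 active = inhibition at or above 40%; inactive = inhibition below 40%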
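System – human alpha-thrombin protein · Reagent – Boc-VPR-AMC substrate, 15 µM final · Compound – 5 µM single dose in 0.2% DMSO · Schedule – reaction at room temperature · Technique – AMC fluorescence at 355 nm excitation and 460 nm emission · Read-out basis – % inhibition relative to enzyme controls and enzyme-free blanks · Control set – no-compound enzyme wells and no-enzyme blanks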
FXIa inh 1536: inhibitors of human coagulation factor XIa. purified FXIa, Boc-Glu-Ala-Arg-AMC fluorogenic substrate. inhibition, % at 5 µM. 220,000 compounds, 0.14% hits. AID 798;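 active = inhibition of at least 40%; inactive = inhibition below 40%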;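 also: fluorescence of freed AMC excited at 355 nm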
FXIIa inh: factor XIIa (human) inhibition; inhibition, % at 5 µM; 220,000 compounds, 0.3% hits; AID 800; purified FXIIa, Boc-QGR-AMC fluorogenic substrate, 2 h; in the data active = inhibition above about 40%
Target sequence (P00748 20-372 limits assumed): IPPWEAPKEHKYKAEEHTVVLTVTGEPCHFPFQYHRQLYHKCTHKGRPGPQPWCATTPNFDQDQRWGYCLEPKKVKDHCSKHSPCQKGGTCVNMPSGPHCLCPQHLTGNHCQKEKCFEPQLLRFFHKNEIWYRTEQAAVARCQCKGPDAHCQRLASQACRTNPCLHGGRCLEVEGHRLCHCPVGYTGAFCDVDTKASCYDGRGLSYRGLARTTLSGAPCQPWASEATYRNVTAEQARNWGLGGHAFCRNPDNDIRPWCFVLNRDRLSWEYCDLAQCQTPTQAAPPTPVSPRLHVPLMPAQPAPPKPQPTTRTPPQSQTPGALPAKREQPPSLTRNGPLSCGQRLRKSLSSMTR
Target sequence (P00748 373-615 limits assumed): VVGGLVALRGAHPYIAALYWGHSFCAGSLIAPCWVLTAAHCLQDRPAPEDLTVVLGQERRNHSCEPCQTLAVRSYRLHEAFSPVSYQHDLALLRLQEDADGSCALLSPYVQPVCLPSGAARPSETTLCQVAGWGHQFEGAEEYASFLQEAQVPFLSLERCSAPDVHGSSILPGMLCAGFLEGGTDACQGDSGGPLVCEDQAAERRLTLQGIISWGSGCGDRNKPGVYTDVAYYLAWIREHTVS
STAT3 act: activators of IL-6 induced STAT3 signaling; U3A cells, IL-6 STAT3-luciferase reporter, luminescence; 100% = signal with IL-6 EC80 alone; activation (% of control), % at 5.6 µM; 190,000 compounds, 0.91% hits;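 active = activation above the screen-wide mean of compound activation plus 3 SD, cut at about 130% in these data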
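System – human U3A cells carrying STAT3-luciferase construct · Probe or stimulus – Interleukin-6, 33 ng/mL · Schedule – compound 1 h, then IL-6 6 h at 37 °C · Signal – luminescence from STAT3-driven luciferase reporter · Evaluation – percent of IL-6-only median luminescence · Benchmarks – IL-6-only high control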
hK5 inh: blocks human kallikrein 5 protease activity; AID 873; recombinant hK5, fluorogenic AMC substrate cleavage; 210,000 compounds, 0.59% hits; inhibition, % at 5 µM;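 active = inhibition of 40% or more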
AHR activator: activators of human aryl hydrocarbon receptor; AHR-responsive luciferase reporter cells, luminescence; activation, % at 5 µM; 320,000 compounds, 2.5% hits; P35869; in the data active = activation above about 47%
Each line names hits and unclear results; the compound was inactive in the other large screens.

COc1cccc(-c2sc3ccc(OC)cc3c2C#CC2(O)CCCCC2)c1	none (no result: thrombin 1536, FXIa inh 1536, FXIIa inh, STAT3 act, hK5 inh)
O=[N+]([O-])c1cccc2ccc(/C=C/c3ccc(Cl)cc3)nc12	AHR activator 62
Fc1ccc(-c2csc(/C=C/c3ccc4c(c3)OCO4)n2)cc1	AHR activator 82
S=C(Nc1ccccn1)c1ccccn1	AHR activator 61
CCOc1ccc(Nc2cc(C)nc3c(C)cccc23)cc1	none (no result: thrombin 1536, FXIa inh 1536, FXIIa inh, STAT3 act, hK5 inh)
COc1ccc2[nH]cc(C(=O)NCCc3ccccc3)c(=O)c2c1	AHR activator 74 (no result: thrombin 1536, FXIa inh 1536, FXIIa inh, STAT3 act, hK5 inh)
Nc1cccc2c1C(=O)N(C(=O)c1ccco1)C2=O	thrombin 1536 47 (no result: STAT3 act)
COc1ccc(/C=N/NC(=O)c2ccn[nH]2)cc1CSc1ccccn1	none (no result: thrombin 1536, FXIa inh 1536, FXIIa inh, STAT3 act, hK5 inh)
O=C(CCNC(=O)c1ccc([N+](=O)[O-])cc1)NCc1ccco1	none (no result: thrombin 1536, FXIa inh 1536, FXIIa inh, STAT3 act, hK5 inh)
Cc1ccc(-c2nsc(SCC(=O)NCC3CCCO3)n2)cc1 (stereo unspecified)	none
COC(=O)c1sccc1NC(=O)c1ccc2c(c1)OCO2	none
Cc1ccsc1/C=C1\CCc2ccccc2C1=O	AHR activator 50
COc1ccc(C2Nc3ccccc3C(=O)N2NC(C)=O)c(OC)c1 (stereo unspecified)	none (no result: thrombin 1536, FXIa inh 1536, FXIIa inh, STAT3 act, hK5 inh)
COc1cccc(-c2sc3ccc(OC)cc3c2C#CCCO)c1	AHR activator 69 (no result: thrombin 1536, FXIa inh 1536, FXIIa inh, STAT3 act, hK5 inh)
CC(Oc1cccnc1[N+](=O)[O-])C(=O)Nc1ccc(Cl)cn1 (stereo unspecified)	AHR activator 56 (no result: thrombin 1536, FXIa inh 1536, FXIIa inh, STAT3 act, hK5 inh)
COC(=O)N/N=C/c1cn(CCOc2ccccc2OC)c2ccccc12	AHR activator 60 (no result: thrombin 1536, FXIa inh 1536, FXIIa inh, STAT3 act, hK5 inh)
CCC(=O)N/C(N)=N/c1nc(C)c2cc(C)c(C)cc2n1	AHR activator 50.4 (no result: STAT3 act)
Cc1ccc(S(=O)(=O)Nc2ccc3c4c(cccc24)CC3)c(C)c1	none (no result: thrombin 1536, FXIa inh 1536, FXIIa inh, hK5 inh)
CCn1c(=O)cc(OCC(=O)NCc2cccs2)c2ccccc21	AHR activator 68
COc1ccc(C2=NN(C(=O)CSc3nc4ncc(Cl)cc4[nH]3)C(c3ccco3)C2)cc1 (stereo unspecified)	AHR activator 47.2
COC(=O)c1ccc(C(=O)NC(=S)Nc2nc3c(s2)CCCC3)cc1	none
NC1=NC2(CCCCC2)N=C(Nc2ccc(Br)cc2)N1	AHR activator 72
C/C(=N\Nc1cc(-c2ccccc2)nc(-c2ccc(Br)cc2)n1)c1cccc(N)c1	AHR activator 71 (no result: thrombin 1536, FXIa inh 1536, FXIIa inh, hK5 inh)
O=C(NC(=S)Nc1ccc(S(=O)(=O)Nc2nccs2)cc1)c1ccccc1	none
CN(CC(=O)Nc1sccc1C(N)=O)S(=O)(=O)c1ccc(Cl)cc1	none (no result: thrombin 1536, FXIa inh 1536, FXIIa inh, STAT3 act, hK5 inh)
COc1ccc(NC(=O)c2c(C)noc2C(C)C)cc1S(=O)(=O)N1CCCCC1	none (no result: thrombin 1536, FXIa inh 1536, FXIIa inh, STAT3 act, hK5 inh)
Clc1ccc2oc(-c3ccccn3)nc2c1	AHR activator 61
Cc1cccc(C)c1Nc1nnc(SCC(=O)c2ccc(Br)s2)s1	none
Cc1c(NS(=O)(=O)c2ccc3c(c2)OCCO3)cccc1-c1nc2cccnc2s1	none
CCc1cc(=S)n2c([nH]c3ccccc32)c1C#N	none
COc1ccc(OC)c(C2CC(c3c(-c4ccccc4)c4cc(Cl)ccc4[nH]c3=O)=NN2S(C)(=O)=O)c1 (stereo unspecified)	hK5 inh 42
O=C(Nc1ccc(F)cc1)c1cccnc1N1CCCCC1	none
Cc1ccccc1/C=N/N1CCN(c2ccccc2)CC1	AHR activator 73.3
CN1CC(C(=O)O)Cc2c1ccc1ccccc21 (stereo unspecified)	AHR activator 54 (no result: STAT3 act)
Cc1ccc(C(=O)Nc2ccc3c(c2)CCC3)o1	hK5 inh 84
COc1ccc(NC(=O)c2csc(Cc3ccc(Cl)cc3)n2)cc1	none
CCC(C)Sc1ccc([C@@H]2[C@@H]3C(=O)N(C)C(=O)[C@@H]3[C@]3(C(=O)OC)CCCCN23)cc1 (stereo partly specified)	none (no result: thrombin 1536, FXIa inh 1536, FXIIa inh, STAT3 act, hK5 inh)
CSc1c(CC(=O)Nc2ccc(F)cc2)n(Cc2ccccc2)c2ccccc12	none
Cc1cccc(C)c1NC(=O)CS(=O)CC(=O)NCC1OCCc2ccccc21 (stereo unspecified)	none
Cc1cccc(-c2nnc3n2N=C(c2ccccc2)CS3)c1	none
COc1cc2c(cc1NC(=O)Nc1ccc(F)cc1)oc1ccccc12	AHR activator 66.0
COCCn1c(SCC(=O)NCCc2ccc(OC)c(OC)c2)nc2c([nH]c3ccccc32)c1=O	STAT3 act 135.2

Screening data deposited in PubChem by several laboratories.
